Runt-SMMHC FRET: inhibitors of human RUNX1 Runt domain binding to CBFb-SMMHC; inhibition, % at 20 µM; hit rate 0.74% among 220,000; Cerulean-Runt/Venus-CBFb-SMMHC FRET ratio 530/480, 1 h; AID 1434;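 active means mean inhibition across duplicate retests at 20 µM reaching about 50%, limit read from the data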;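 further: 0% = DMSO wells and 100% = wells with excess untagged CBFb-SMMHC; inhibitors lower the FRET ratio by blocking Runt binding to CBFb-SMMHC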
Target sequence (Q01196 whole entry, looked up, the tested form may be a part): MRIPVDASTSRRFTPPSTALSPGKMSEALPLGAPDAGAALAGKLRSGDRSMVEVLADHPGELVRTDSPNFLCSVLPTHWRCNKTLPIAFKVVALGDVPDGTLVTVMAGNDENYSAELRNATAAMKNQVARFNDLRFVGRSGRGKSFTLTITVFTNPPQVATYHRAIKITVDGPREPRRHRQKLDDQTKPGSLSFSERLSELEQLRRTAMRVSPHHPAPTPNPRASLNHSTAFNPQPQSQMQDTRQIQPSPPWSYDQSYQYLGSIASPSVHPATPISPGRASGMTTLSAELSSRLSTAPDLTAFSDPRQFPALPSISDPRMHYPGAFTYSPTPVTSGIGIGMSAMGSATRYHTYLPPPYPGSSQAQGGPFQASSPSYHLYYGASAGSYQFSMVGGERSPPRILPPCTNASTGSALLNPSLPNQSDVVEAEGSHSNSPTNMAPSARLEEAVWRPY
Target sequence (Q13951 whole entry, looked up, the tested form may be a part): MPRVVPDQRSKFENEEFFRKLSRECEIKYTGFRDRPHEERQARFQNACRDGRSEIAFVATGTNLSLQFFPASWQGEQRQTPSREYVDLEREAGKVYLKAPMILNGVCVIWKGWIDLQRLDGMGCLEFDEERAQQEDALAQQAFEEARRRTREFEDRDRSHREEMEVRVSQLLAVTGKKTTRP
Hck-Nef inh: blocks Nef-activated human Hck kinase; AID 463187; hit rate 0.68% among 220,000; Recombinant Hck-YEEI plus Nef, Z-Lyte FRET kinase assay; inhibition, % at 20 µM;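 active means Hck-Nef kinase inhibition above about 50%, limit read from the data; inactive means inhibition below that limit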;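 further: 0% = DMSO with Hck plus Nef and 100% = Hck alone without Nef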
RanGTP-Imp inh: disruptors of Ran-importin-beta complex formation – biochemical, FRET, CFP-Ran, YFP-importin-beta, homogeneous, primary screen; cell-free CFP-Ran/YFP-importin-beta FRET ratio; inhibition, % (test concentration not listed); hit rate 1.1% among 300,000; AID 2216;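 active means more than half of the replicate wells show a fall in the fluorescence ratio signal beyond about 16%, limit read from the data, passing the limit was not always enough; inconclusive means exactly half of the replicate wells pass the set limit; inactive means fewer than half of replicates pass the limit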;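 further: 0% = DMSO wells and 100% = Ran loaded with GDP instead of GTP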
Runt-CBFb FRET: Runt domain-CBFb interaction inhibition; inhibition, % at 20 µM; Cerulean-Runt/Venus-CBFb FRET ratio 530/480, 1 h; hit rate 0.46% among 220,000; AID 1496;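 active means inhibition over about 50% at 20 µM in the single-dose screen, limit read from the data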;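 further: 0% = DMSO wells and 100% = excess unlabeled CBFb competitor control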
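Assay system: Cerulean-Runt domain / Medium: Tris 50 mM pH 7.5, KCl, K2SO4, 0.01% BSA / Timing: protein complex preformed 1 h, compound exposure 1 h, room temperature, dark / Measured by: FRET, excitation 422 nm, emission at 530 and 480 nm / Evaluation: loss of energy transfer signal / Control set: 5 µM unlabeled CBFb as full-inhibition high control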
The depositor's hits bear a star; u = inconclusive; x = not tested or not shown. Most compounds without a hit are left out; they make up all but 1.9% or so of the library.

SMILES	Runt-SMMHC FRET	Hck-Nef inh	RanGTP-Imp inh	Runt-CBFb FRET
COc1ccc(C(=O)/C=C/NCc2ccc(C)cc2)cc1	x	10	25*	x
CC1(C)CC(=O)C(C=Nc2cccc(/N=C/C3=C(O)CC(C)(C)CC3=O)n2)=C(O)C1	7	1	32*	3
CCN(Cc1ccccc1)c1ccc(/C=C(\C#N)c2ccccn2)cc1	-59	-1	6	-125
CC1CN(C(=O)CCC(=O)N2CCCCC2)c2ccccc2O1 (stereo unspecified)	x	x	-2	x
COc1ccc(C2C(C#N)=C(N)OC3=C2C(=O)CC(C)(C)C3)cc1OC (stereo unspecified)	-2	17	0	1
C=CCC(CC(O)COCCC)C(=O)NNC(=S)Nc1ccccc1 (stereo unspecified)	-1	7	0	4
COC(=O)C1=C(C)N(C)C(C)=C(C(=O)OC)C1c1ccsc1	0	0	2	-2
Cc1cccn2c(=O)c3cc(C#N)c(=NC(=O)c4ccco4)n(Cc4ccco4)c3nc12	88*	23	120*	10
Cc1cc(C=C2C(=O)c3ccccc3C2=O)c(C)n1-c1ccccc1	-89	-1	-2	-13
CC(=O)N(/N=C1\Sc2ccccc2C1=O)c1cccc(C)c1	-8	-1	23*	-6
CN1CCN(c2nc3ccccc3nc2C(C#N)C(=O)OC2CCCCC2)CC1 (stereo unspecified)	2	-4	15*	0
Cc1ccccc1OCCn1cc(/C=C(\C#N)C(=O)NCc2ccco2)c2ccccc21	63*	4	10	-9
CC(C)(CCl)C(=O)Nc1ccnc(-c2ccncc2)n1	-6	16	4	0
COc1ccc(Nc2c3c(c(C#N)c4nc5ccccc5n24)CCC3)cc1	34	1	-3	x
Cc1cc(NCCN2CCCCC2)n2c(nc3ccccc32)c1C#N	14	29	8	6
Cc1ccc2cc(C#N)c(N3CCCN(C(=O)C4CCCO4)CC3)nc2c1C (stereo unspecified)	64*	0	50*	6
CCOC(=O)C1(Cc2cccc(OC)c2)CCN(Cc2cccnc2)CC1	x	15	56*	x
COc1ccc(CNC(=O)COC(=O)c2cc(-c3ccc(Cl)s3)nc3ccccc23)cc1	-6	5	17*	-2
COC(=O)CSc1nc2sc3c(c2c(=O)n1-c1ccc(OC)cc1)CCN(C)C3	x	x	-4	x
Oc1ccccc1-c1csc(-c2ccccc2)n1	-2	-10	1	-1
COCCN(C(=O)c1ccc(OC2CCN(S(=O)(=O)N(C)C)CC2)cc1)C(C)C	x	x	1	x
Cc1cc(C(F)(F)F)c(C#N)c(SCC(=O)Nc2nc3ccccc3s2)n1	6	-3	-24	-5
CC(=O)c1cc2c(ccc3ccccc32)oc1=O	x	x	116*	x
O=C(N/N=C/C(Cl)=C/c1ccc([N+](=O)[O-])cc1)C(=O)Nc1ccc(C(=O)O)cc1	1	75*	6	2
CN(Cc1c(C(=O)N2CCc3ccccc3C2)nc2ccc(Cl)cn12)C(C1CC1)C1CC1	1	18	4	-2
SMILES	Runt-SMMHC FRET	Hck-Nef inh	RanGTP-Imp inh	Runt-CBFb FRET
COc1cccc(NC(=O)Nc2c(C)n(C)n(-c3ccccc3)c2=O)c1	-3	-23	115*	2
COCCNC(=S)NCc1ccc2[nH]c3c(c2c1)CCCC3	-22	13	19*	-9
COC(=O)C(C#N)c1nc2ccccc2nc1N1CCN(Cc2ccc3c(c2)OCO3)CC1 (stereo unspecified)	26	x	-2	13
CCCn1nc(NC(=O)COC)c2cc3cc(C)ccc3nc21	x	x	23*	x
Cc1cc2c(C)cc(=O)oc2c2c1NCCC2	60*	97*	10	17
Cc1cc(C)c2cccc(N)c2n1	-2	27	4	2
O=C(CCN1C(=O)c2ccccc2C1=O)C1=NN[C@@H]2C(=O)N(c3ccc4c(c3)OCCO4)C(=O)[C@H]12	-1	2	-3	1
Cc1ccc(-n2c(C)cc(/C=N/NC(=O)Cn3c4ccccc4c(=O)c4ccccc43)c2C)cc1	x	38	x	106*
CCOC(=O)CSc1nc2cc(C(=O)OC)ccc2c(=O)n1CCN1CCOCC1	-2	1	1	-4
CCc1ccc2nc3nc(C)cc(C)c3c(N)c2c1	44	21	149*	10
Cc1[nH]c2ccccc2c1C(=O)CN1CC(C)OC(C)C1 (stereo unspecified)	2	7	-2	-2
CC(CC(=O)N1CCc2ccccc21)S(=O)(=O)c1ccc2c(c1)NC(=O)CO2 (stereo unspecified)	x	x	6	x
COc1ccc(CCNc2ncnc3c2nnn3Cc2ccccc2)cc1OC	x	x	-1	x
CCc1ccc(C(=O)NNC(=O)OC)cc1	1	21	6	69*
S=C(NCc1ccc(Cl)cc1)NN1CCOCC1	0	17	-2	1
C/C(=N\Nc1nc(-c2cc(C)ccc2C)cs1)c1cc2ccccc2oc1=O	-7	2	3	-2
CCC(=O)Oc1ccc2c(c1)OC1(OC(C)=O)OC(C)CC1=C2C (stereo unspecified)	14	157*	1	10
COCCCNC(=O)Cn1cnc2sc(C)c(S(=O)(=O)N3CC(C)CC(C)C3)c2c1=O (stereo unspecified)	x	x	-1	x
CCCCOC(=O)C(C#N)c1nc2ccccc2nc1N1CCN(Cc2ccc3c(c2)OCO3)CC1 (stereo unspecified)	75*	-1	x	43
CN(C)NC(=S)Nc1ccc2nc(-c3ccccn3)c(-c3ccccn3)nc2c1	-189	0	48*	3
Cc1ccc(C(=O)COC(=O)c2cc(=O)[nH]c3ccccc23)cc1C	-3	41	37*	0
COc1ccc(OC)c2c1cc(C(=O)N[C@@H](C)C(=O)N[C@@H](C(=O)O)c1ccccc1)n2C	x	x	2	x
CC(=O)NNc1cc(N2CCOCC2)nc(N2CCOCC2)n1	86*	19	83*	49
COC(=O)C1=C(C)NC2=C(C(=O)CC(C)(C)C2)C1c1cccc(C)n1 (stereo unspecified)	87*	22	9	35
CSCC(C)N1CCC(n2nccc2NC(=O)c2ccccc2C)CC1 (stereo unspecified)	x	x	21*	x
Cc1cccn2c(=O)c3cc(C(=O)NCc4cccnc4)c(=N)n(CC4CCCO4)c3nc12 (stereo unspecified)	x	x	180*	x
COc1ccc(N2CCN(Cc3nc(-c4ccccc4)no3)CC2)cc1	x	23	-1	x
CCOc1ccc(C2C=C(c3ccc(F)cc3)Nc3ncnn32)cc1 (stereo unspecified)	63*	-7	-7	18
CCCCCCc1cc2cc(S(=O)(=O)c3ccc(F)c(Cl)c3)c(=O)oc2cc1O	63*	55*	130*	19
CNC(=O)C(=O)N/N=C/c1cccnc1	-6	13	-2	0
